This is an account of results in ChEMBL document CHEMBL4706701, “Synthesis and biological activity of selenopsammaplin A and its analogues as antitumor agents with DOT1L inhibitory activity” (Bioorg Med Chem, 2021).

For data set [1], the system named is MDA-MB-231. The data set is described as follows: Down regulation of ZEB1 expression in human MDA-MB-231 cells at 50 to 200 nM measured after 48 hrs by Western blot analysis. In kind it is functional, cell-based. The settings on record: dose 50-200 nM. A digest of the protocol: (§1)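 MDA-MB-231 cells exposed to compound for 48 h; lysates in 2× SDS sample buffer with orthovanadate and NaF, protein by BCA. 5–20 μg resolved on 8–15% SDS-PAGE, PVDF, BSA block, probed for E-cadherin, N-cadherin, ZEB1, vimentin; ECL detection, β-actin internal control, band densitometry. Mean ± SD (n = 3), three experiments.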

In data set [2] the test system is MDA-MB-231. In words: Antimetastatic activity against human MDA-MB-231 cells xenografted in BALB/c nu mouse assessed as down regulation of vimentin expression in tumor tissue at 5 to 15 mg/kg, ip administered thrice per week for 38 days measured 1 week post last dose by H and E staining based immunohistochemical analysis. In kind it is functional, organism-based. As to conditions: dose 5-15 mg/kg, time 45.0 day. A digest of the protocol: (§2)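 Tumors and lungs from orthotopic MDA-MB-231/Luc nude mice (ip dosing three times weekly, 38 days) fixed in 4% PFA, paraffin-embedded, sectioned, antigen-retrieved. Lungs H&E-stained for metastatic cells; tumor sections immunostained for Ki67, H3K79me2, E-cadherin, vimentin with HRP detection, hematoxylin counterstain, imaged at 200×.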
In general terms: Xenograft models place foreign cells or tissue in a host animal.

Data set [3] has as its target Histone-lysine N-methyltransferase, H3 lysine-79 specific (Homo sapiens) (UniProt Q8TEK3). In words: Inhibition of DOT1L in human MDA-MB-231 cells assessed as down regulation of H3K79me2 expression at 200 nM by Western blot analysis. It counts as cell-based. A digest of the protocol: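 MDA-MB-231 lysates were made in 2× SDS sample buffer with vanadate and fluoride. 5-20 μg protein was run on 8–15% SDS-PAGE and blotted to PVDF. Membranes were blocked in 5% BSA, probed for H3K79me2 with total histone H3, and detected by ECL. Mean ± SD (n = 3), representative of three separate experiments.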

The next data set relates to A549. In words: Cytotoxicity against human A549 cells assessed as reduction in cell viability by SRB assay. In kind it is functional, cell-based. A digest of the protocol:
(§3)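 Cells seeded in 96-well plates and exposed to compounds for the stated times. Zero-day controls were incubated 30 min. Cells were fixed and stained with 0.4% SRB in 1% acetic acid, and bound dye was dissolved in 10 mM Tris (pH 10.0). A515 was read, and IC50 was calculated by non-linear regression.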

The nature of data set [4]: Selectivity ratio of IC50 for human MCF-10A cells to IC50 for human SNU-638 cells. A digest of the protocol:
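Cytotoxicity by SRB assay: cells seeded in 96-well plates and treated with compounds; fixed, stained with 0.4% SRB in 1% acetic acid, dye dissolved in 10 mM Tris (pH 10.0), absorbance read at 515 nm. IC50 by non-linear regression, means of at least three experiments; ratio of MCF10A IC50 to cancer-line IC50.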

Data set [5] concerns MDA-MB-231. The data set is described as follows: Antitumor activity against human MDA-MB-231 cells xenografted in BALB/c nu mouse assessed as tumor growth inhibition at 5 mg/kg, ip administered thrice per week for 38 days by caliper method relative to control. In kind it is functional. The settings on record: MDA-MB-231, ip, 912 h, time 38 day, read-out: TGI. The procedure, abridged:
(§4)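 Female BALB/c-nu mice (5–6 wk) given 1 × 10⁷ luciferase-expressing MDA-MB-231 cells in 50:50 DMEM/Matrigel into the fourth fat pad; randomized after 10 days (six per group). Dosed ip in EtOH/Cremophor/saline (5:5:90) three times weekly for 38 days. Tumor L, W, H measured by caliper, volume = LWH/2; body weight weekly; tumors excised and weighed at termination.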

Another data set concerns SK-HEP1. In words: Cytotoxicity against human SK-HEP1 cells assessed as reduction in cell viability by SRB assay. It counts as functional, cell-based. A digest of the protocol:
as §3
(In general: The SRB assay estimates cell density from bound dye.)

Data set [6] deals with MDA-MB-231. In words: Down regulation of VIM expression in human MDA-MB-231 cells at 50 to 200 nM measured after 48 hrs by Western blot analysis. In kind it is functional, cell-based. The settings on record: dose 50-200 nM. The procedure, abridged: as §1
A general note: A western blot detects proteins with antibodies after separation by electrophoresis.

Data set [7] has as its system MDA-MB-231. In words: Cytotoxicity against human MDA-MB-231 cells assessed as reduction in cell viability by SRB assay. It counts as functional, cell-based. The procedure, abridged:
as §3

In data set [8] the test system is MDA-MB-231. In words: Antitumor activity against human MDA-MB-231 cells xenografted in BALB/c nu mouse assessed as tumor growth inhibition at 15 mg/kg, ip administered thrice per week for 38 days by caliper method relative to control. As to conditions: MDA-MB-231, ip, 912 h, time 38 day, read-out: TGI. In kind it is functional. The procedure, abridged:
as §4

The test system of data set [9] is MDA-MB-231. The data set is described as follows: Down regulation of ZEB1 mRNA expression in human MDA-MB-231 cells at 50 to 200 nM measured after 24 hrs by RT-PCR analysis. The settings on record: dose 50-200 nM. In kind it is functional, cell-based.
In data set [10] the target is Histone-lysine N-methyltransferase, H3 lysine-79 specific (Homo sapiens) (UniProt Q8TEK3). The data set is described as follows: Inhibition of human N-terminal GST-tagged DOT1L (2 to 416 residues) expressed in Escherichia coli at 200 nM using DOT1L substrate measured after 2 hrs in presence of SAM by ELISA. A digest of the protocol: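 Cell-free DOT1L enzyme activity assay using 500 ng DOT1L per well. Compound was incubated 2 h before read-out. EPZ-5676 (100 nM) was the positive control. Mean ± SD (n = 3), representative of three separate experiments.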

In data set [11] the test system is MDA-MB-231. The data set is described as follows: Antimetastatic activity against human MDA-MB-231 cells xenografted in BALB/c nu mouse assessed as down regulation of H3K79me2 expression in tumor tissue at 5 to 15 mg/kg, ip administered thrice per week for 38 days measured 1 week post last dose by H and E staining based immunohistochemical analysis. In kind it is functional, organism-based. The settings on record: dose 5-15 mg/kg, time 45.0 day. The procedure, abridged: as §2

The subject of data set [12] is MDA-MB-231. In words: Down regulation of VIM mRNA expression in human MDA-MB-231 cells at 50 to 200 nM measured after 24 hrs by RT-PCR analysis. In kind it is functional, cell-based. As to conditions: dose 50-200 nM.
A further data set concerns HCT-116. The data set is described as follows: Cytotoxicity against human HCT-116 cells assessed as reduction in cell viability by SRB assay. In kind it is functional, cell-based. The procedure, abridged: as §3
Data set [13] deals with MDA-MB-231. The data set is described as follows: Down regulation of CDH2 expression in human MDA-MB-231 cells at 50 to 200 nM measured after 48 hrs by Western blot analysis. In kind it is functional, cell-based. The settings on record: dose 50-200 nM. The procedure, abridged:
as §1

Data set [14] concerns MDA-MB-231. In words: Antimigratory activity in human MDA-MB-231 cells assessed as suppression of wound closure after 24 hrs by microscopic analysis. It counts as functional, cell-based. As to conditions: dose 50-400 nM. The procedure, abridged:
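MDA-MB-231 monolayers at 80–90% confluence scratched with a pipette tip, washed with PBS, then kept 24 h in medium with 1% FBS plus compound at various concentrations. Wounds photographed at 0 and 24 h; area measured by image analysis and expressed as wound healing (%) relative to the 0 h area. Mean ± SD (n = 3), three separate experiments.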

A short description of data set [15]: Toxicity in human MDA-MB-231 cells xenografted BALB/c nu mouse at 5 to 15 mg/kg, ip administered thrice per week for 38 days. It counts as organism-based. As to conditions: in vivo, 912 h, dose 5-15 mg/kg, time 38 day. A digest of the protocol:
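Female BALB/c-nu mice, 5–6 weeks old, received 1 × 10⁷ luciferase-expressing MDA-MB-231 cells in 50:50 DMEM/Matrigel into the fourth fat pad. At day 10, mice were randomized into groups of six. Dosing was i.p. three times weekly for 38 days, in vehicle EtOH/Cremophor/saline 5:5:90. Body weight was recorded weekly, and toxicity was judged by lethality and weight loss.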

Data set [16] in a line: Selectivity ratio of IC50 for human MCF-10A cells to IC50 for human HCT-116 cells. In kind it is toxicity. The settings on record: MCF-10A cells versus HCT-116 cells, read-out: Ratio IC50.

Activity calls are given as the source filed them. No cut-off for these calls is given here.

Chain of Histone-lysine N-methyltransferase, H3 lysine-79 specific (Homo sapiens) (Q8TEK3 whole entry, looked up, the tested form may be a part): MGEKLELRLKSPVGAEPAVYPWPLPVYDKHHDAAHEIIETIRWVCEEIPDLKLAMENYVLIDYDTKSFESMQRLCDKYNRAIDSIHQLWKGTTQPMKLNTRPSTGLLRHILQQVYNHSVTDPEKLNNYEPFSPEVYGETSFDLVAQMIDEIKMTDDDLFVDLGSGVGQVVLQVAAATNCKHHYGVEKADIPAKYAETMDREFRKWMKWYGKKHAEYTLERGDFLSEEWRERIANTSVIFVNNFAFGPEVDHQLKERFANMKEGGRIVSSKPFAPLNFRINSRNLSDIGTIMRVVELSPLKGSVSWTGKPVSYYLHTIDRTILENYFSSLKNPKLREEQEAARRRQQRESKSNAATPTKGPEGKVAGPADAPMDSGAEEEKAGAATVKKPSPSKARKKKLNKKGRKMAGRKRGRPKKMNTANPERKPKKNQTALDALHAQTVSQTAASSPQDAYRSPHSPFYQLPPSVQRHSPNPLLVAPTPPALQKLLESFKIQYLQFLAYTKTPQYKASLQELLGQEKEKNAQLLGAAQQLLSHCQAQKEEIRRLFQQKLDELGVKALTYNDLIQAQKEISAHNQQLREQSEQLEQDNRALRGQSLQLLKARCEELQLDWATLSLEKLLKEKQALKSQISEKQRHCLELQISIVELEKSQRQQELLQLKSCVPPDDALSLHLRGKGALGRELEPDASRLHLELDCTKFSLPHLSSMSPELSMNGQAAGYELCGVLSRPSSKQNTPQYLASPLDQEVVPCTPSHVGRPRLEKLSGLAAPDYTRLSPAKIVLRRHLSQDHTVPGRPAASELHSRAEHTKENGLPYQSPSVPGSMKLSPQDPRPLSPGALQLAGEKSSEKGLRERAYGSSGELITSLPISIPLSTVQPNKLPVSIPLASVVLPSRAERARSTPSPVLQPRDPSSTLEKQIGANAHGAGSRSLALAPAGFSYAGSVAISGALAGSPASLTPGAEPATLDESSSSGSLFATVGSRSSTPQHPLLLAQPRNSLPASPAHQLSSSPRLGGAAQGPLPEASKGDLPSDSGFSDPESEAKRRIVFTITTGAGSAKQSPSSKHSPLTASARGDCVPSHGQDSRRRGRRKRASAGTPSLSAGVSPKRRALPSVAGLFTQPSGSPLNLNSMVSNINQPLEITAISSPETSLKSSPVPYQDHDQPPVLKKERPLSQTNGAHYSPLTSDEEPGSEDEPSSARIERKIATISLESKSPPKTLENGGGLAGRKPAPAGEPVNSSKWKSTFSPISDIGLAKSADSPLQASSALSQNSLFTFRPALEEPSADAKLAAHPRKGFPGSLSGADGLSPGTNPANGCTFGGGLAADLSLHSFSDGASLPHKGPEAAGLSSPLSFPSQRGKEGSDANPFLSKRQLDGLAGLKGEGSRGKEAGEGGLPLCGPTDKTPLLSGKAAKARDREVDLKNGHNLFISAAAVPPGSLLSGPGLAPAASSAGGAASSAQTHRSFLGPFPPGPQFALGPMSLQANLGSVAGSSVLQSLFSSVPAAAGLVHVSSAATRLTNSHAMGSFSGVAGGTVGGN

For `O=C(NCC[Se][Se]CCNC(=O)/C(Cc1ccccc1)=N/O)/C(Cc1ccccc1)=N/O`, the outcome with MDA-MB-231 [1], in the data set on MDA-MB-231 [2], in the data set with MDA-MB-231 [6], in the data set on MDA-MB-231 [9], in the data set with MDA-MB-231 [11] and in the data set with MDA-MB-231 [12] was Active. Further, the result in the data set with MDA-MB-231 [13] was Active. In addition, the “H3K79me2 downregulation (active/not active)” value in [3] is “Active”. In addition, the IC50 was 80 nM in the data set on A549, 120 nM with SK-HEP1, 60 nM in the data set on MDA-MB-231 [7] and 90 nM in the data set with HCT-116. Further, the “Ratio IC50” value in data set [4] was above 100. In the data set with MDA-MB-231 [5], the inhibition in vivo at 5 mg/kg was 45.5%. In the data set with MDA-MB-231 [8], the inhibition in vivo at 15 mg/kg was determined as 55.1%. In addition, the inhibition result in data set [10] is “Active”. Further, the Activity result in the data set on MDA-MB-231 [14] is “Dose-dependent effect”; in data set [15], “Non-Toxic”. Moreover, the selectivity ratio in data set [16] was above 100.

Usually IC50 stands for the concentration that gives 50% inhibition.
